Activity calls are given as the source filed them. The rule behind the calls is not given here.

Drawing on ChEMBL document CHEMBL1641579, “Synthesis and biological evaluation of 7-substituted-1-(3-bromophenylamino)isoquinoline-4-carbonitriles as inhibitors of myosin light chain kinase and epidermal growth factor receptor” (Bioorg Med Chem, 2011), this text covers IC50, inhibition and Ki for eleven molecules.

For experiment [1], the target named is T1, Epidermal growth factor receptor (Homo sapiens, UniProt P00533). The experiment is described as follows: Inhibition of EGFR by HTRF assay. A general note: TR-FRET usually uses a lanthanide donor and a delayed reading to cut background.
T1 sequence (P00533 whole entry): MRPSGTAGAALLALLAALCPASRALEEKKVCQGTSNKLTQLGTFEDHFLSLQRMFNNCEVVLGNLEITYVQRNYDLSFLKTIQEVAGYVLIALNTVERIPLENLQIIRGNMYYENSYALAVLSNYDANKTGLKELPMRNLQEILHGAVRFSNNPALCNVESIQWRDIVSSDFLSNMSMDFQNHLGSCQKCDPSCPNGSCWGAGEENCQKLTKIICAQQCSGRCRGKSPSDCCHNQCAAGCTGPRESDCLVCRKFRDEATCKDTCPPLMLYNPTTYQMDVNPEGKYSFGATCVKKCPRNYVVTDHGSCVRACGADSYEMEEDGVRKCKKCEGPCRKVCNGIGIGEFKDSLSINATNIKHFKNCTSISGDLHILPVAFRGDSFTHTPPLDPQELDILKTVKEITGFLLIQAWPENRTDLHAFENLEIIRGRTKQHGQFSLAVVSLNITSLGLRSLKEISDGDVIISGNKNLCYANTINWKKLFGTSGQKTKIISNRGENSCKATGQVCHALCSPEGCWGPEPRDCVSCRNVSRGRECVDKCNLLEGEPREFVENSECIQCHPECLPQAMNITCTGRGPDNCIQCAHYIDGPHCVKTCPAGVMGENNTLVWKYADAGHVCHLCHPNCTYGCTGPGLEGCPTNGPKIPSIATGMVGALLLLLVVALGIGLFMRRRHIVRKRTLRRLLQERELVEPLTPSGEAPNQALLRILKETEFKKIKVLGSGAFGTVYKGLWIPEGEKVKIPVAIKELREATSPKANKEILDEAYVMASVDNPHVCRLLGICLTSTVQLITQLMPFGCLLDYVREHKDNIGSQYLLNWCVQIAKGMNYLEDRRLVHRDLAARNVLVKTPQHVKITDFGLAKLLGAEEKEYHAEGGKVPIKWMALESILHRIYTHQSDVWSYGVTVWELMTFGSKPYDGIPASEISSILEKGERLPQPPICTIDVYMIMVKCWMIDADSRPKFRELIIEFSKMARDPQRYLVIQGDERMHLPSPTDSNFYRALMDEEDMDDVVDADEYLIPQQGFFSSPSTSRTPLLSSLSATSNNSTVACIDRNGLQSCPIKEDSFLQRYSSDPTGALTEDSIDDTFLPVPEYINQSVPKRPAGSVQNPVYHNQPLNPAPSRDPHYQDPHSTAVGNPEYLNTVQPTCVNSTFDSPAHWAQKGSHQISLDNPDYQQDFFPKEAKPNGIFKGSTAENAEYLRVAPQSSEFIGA
The target in experiment [2] is T2, Myosin light chain kinase, smooth muscle (Homo sapiens, UniProt Q15746). Kind of experiment: Inhibition of MLCK up to 40 uM by HTRF assay. The procedure, abridged: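 HTRF activity assay with peptide substrate STK1 at 375 nM and ATP at its Km (18 µM), in the presence of Ca2+/calmodulin. Kinase and inhibitor preincubated 30 min, then ATP plus substrate added. Detection by Eu-cryptate anti-phospho-STK1 antibody and streptavidin-XL665, with the 665/620 nm FRET ratio read. Eight inhibitor concentrations, Hill 4-parameter fit. At least two independent runs, each in duplicate. NI means no inhibition up to 40 µM.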
T2 sequence (Q15746 whole entry): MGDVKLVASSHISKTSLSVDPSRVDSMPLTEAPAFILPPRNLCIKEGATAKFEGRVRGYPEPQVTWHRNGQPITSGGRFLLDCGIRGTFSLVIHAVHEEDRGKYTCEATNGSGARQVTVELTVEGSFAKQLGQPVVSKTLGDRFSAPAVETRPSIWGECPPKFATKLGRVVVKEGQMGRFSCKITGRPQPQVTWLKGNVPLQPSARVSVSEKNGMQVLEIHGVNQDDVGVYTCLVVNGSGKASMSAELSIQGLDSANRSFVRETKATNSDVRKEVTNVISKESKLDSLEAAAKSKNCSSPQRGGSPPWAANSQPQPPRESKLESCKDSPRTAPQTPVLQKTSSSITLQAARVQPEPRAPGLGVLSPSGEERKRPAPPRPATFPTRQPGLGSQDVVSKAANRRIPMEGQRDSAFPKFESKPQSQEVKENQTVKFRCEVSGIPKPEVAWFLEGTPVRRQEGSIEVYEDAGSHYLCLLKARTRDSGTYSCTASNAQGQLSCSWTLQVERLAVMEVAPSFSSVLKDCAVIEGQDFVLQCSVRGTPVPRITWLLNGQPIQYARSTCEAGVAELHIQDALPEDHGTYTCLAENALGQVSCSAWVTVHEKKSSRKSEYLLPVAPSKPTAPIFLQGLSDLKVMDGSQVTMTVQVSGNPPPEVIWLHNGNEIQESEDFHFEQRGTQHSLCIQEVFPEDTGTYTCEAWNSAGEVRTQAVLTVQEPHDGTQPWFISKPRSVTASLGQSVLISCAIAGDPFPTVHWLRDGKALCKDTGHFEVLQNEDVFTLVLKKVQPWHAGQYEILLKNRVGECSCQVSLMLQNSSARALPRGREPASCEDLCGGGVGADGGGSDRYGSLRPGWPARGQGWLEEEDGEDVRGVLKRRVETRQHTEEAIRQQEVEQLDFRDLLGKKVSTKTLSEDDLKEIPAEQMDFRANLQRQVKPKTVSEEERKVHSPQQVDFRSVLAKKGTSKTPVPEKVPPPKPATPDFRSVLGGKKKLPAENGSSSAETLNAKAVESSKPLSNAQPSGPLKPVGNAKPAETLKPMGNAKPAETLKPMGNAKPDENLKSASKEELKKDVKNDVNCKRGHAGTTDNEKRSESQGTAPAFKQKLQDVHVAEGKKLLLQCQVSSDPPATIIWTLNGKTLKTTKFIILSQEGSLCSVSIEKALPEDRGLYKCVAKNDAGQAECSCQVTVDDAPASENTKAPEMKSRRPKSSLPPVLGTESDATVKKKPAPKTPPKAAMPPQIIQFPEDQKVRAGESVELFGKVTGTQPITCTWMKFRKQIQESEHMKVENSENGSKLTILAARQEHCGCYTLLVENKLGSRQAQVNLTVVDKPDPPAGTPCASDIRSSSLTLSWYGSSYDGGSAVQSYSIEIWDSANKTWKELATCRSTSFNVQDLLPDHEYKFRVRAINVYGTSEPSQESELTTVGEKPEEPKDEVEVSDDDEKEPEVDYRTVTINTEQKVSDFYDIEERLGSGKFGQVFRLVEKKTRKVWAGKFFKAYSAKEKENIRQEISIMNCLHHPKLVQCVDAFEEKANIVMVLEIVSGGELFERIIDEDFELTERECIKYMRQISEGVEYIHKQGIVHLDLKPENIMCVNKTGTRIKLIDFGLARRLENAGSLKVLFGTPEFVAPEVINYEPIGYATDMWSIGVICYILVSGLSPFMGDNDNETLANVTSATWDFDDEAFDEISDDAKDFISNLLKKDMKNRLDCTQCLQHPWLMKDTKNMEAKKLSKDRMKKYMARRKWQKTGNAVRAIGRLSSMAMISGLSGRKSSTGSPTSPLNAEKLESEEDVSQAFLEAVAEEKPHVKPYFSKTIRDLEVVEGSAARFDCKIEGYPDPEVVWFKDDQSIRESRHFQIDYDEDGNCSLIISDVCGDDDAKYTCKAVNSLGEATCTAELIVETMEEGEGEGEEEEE

For experiment [3], the target named is T2, Myosin light chain kinase, smooth muscle. The experiment is described as follows: Inhibition of MLCK by HTRF assay.
Experiment [4] addresses T1, Epidermal growth factor receptor. Kind of experiment: Inhibition of EGFR up to 40 uM by HTRF assay.

As usually defined, the IC50 is the concentration that inhibits the measured activity by half. A lower IC50 goes with greater potency. In turn, `CCC(=O)Nc1ccc2c(C#N)cnc(Nc3cccc(Br)c3)c2c1` showed an IC50 in experiment [1] of 20.8 µM. The inhibition result in experiment [2] was “inactive”.
Broadly, the Ki is a measure of affinity in units of concentration, obtained from inhibition or displacement. High values mean lower affinity, low ones higher affinity. In experiment [3], `NCCCCCCNS(=O)(=O)c1cccc2c(Cl)cccc12` came in with a Ki of 110 µM.
Consider `N#Cc1cnc(Nc2cccc(Br)c2)c2cc(NC(=O)c3cc4ccccc4[nH]3)ccc12`, for which the inhibition entry in experiment [2] and in experiment [4] was “inactive” in each case.
The molecule `N#Cc1cnc(Nc2cccc(Br)c2)c2cc(NC(=O)CCN3CCOCC3)ccc12` returned a 50% inhibitory concentration (IC50) in experiment [1] of 6.9 µM. The inhibition entry in experiment [2] was “inactive”.
Molecule `N#Cc1cnc(Nc2cccc(Br)c2)c2cc(NC(=O)c3ccco3)ccc12` displayed a half-maximal inhibitory concentration (IC50) in experiment [1] of 55.6 µM. For the same molecule, the inhibition entry in experiment [2] is “inactive”.
`COC[C@H]1OC(=O)c2coc3c2[C@@]1(C)C1=C(C3=O)[C@@H]2CCC(=O)[C@@]2(C)C[C@H]1OC(C)=O` [WORTMANNIN] had a concentration for half-maximal inhibition (IC50) in experiment [3] of 0.17 µM.
In experiment [3], `O=S(=O)(c1cccc2cnccc12)N1CCCNCC1` [FASUDIL] yielded a half-maximal inhibitory concentration (IC50) of 21.6 µM and a Ki of 36 µM.
In the case of `CCOC(=O)Nc1ccc2c(C#N)cnc(Nc3cccc(Br)c3)c2c1`, the concentration for half-maximal inhibition (IC50) in experiment [1] is 12.8 µM. The inhibition entry in experiment [2] is “inactive”.
`O=S(=O)(c1cccc2c(I)cccc12)N1CCCNCC1` returned a Ki in experiment [3] of 0.3 µM.
Take `N#Cc1cnc(Nc2cccc(Br)c2)c2cc(NC(=O)c3ccoc3)ccc12`: the IC50 in experiment [1] was 45.2 µM. Further, the inhibition entry in experiment [2] was “inactive”.
Turning to `N#Cc1cnc(Nc2cccc(Br)c2)c2cc(NC(=O)[C@@H]3CCC(=O)N3)ccc12`, half-maximal inhibition in experiment [1] (IC50) was put at 2.2 µM. Moreover, the inhibition entry in experiment [2] is “inactive”.
